# S1P4 agonist = S1P4 receptor agonists, primary screen, cell-based; AID 1509, 2009; 220,000 compounds, 0.35% hits; S1P4-expressing cell line, agonist reporter assay; activation, % at 4.98 µM; Sphingosine 1-phosphate receptor 4 (Homo sapiens), O95977; in the data active = activation above about 11%;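 note: 0% = DMSO vehicle and 100% = reference agonist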
# S1P4 antagonist = S1P4 receptor antagonists, primary screen, cell-based; Sphingosine 1-phosphate receptor 4 (Homo sapiens), O95977; S1P4-expressing cells, antagonist mode, reporter read-out; inhibition, % at 4.98 µM; 220,000 compounds, 0.26% hits; AID 1510, 2009; in the data active = inhibition above about 29%;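 note: 0% = wells stimulated with agonist and 100% = vehicle wells without agonist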
# TNAP inh noacc = human TNAP enzyme inhibitors, primary screen, biochemical, luminescent, no phosphate acceptor, uHTS; Alkaline phosphatase, tissue-nonspecific isozyme (Homo sapiens), P05186; purified TNAP, CDP-star luminescence, 30 min; inhibition, % at 20 µM; 200,000 compounds, 0.26% hits; AID 1012, 2008;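 active = tissue-nonspecific alkaline phosphatase inhibition above about 50% at 20 µM in the single-dose screen, limit read from the data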;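 note: 0% = DMSO negative control and 100% = EDTA positive control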
# TNAP act hi DEA = TNAP activators at high phosphate acceptor level, primary screen, biochemical, luminescence, uHTS | Alkaline phosphatase, tissue-nonspecific isozyme (Homo sapiens), P05186 | purified TNAP, CDP-star luminescence, 1 M DEA, 30 min; stronger effect = higher value; 0 = EDTA background, 1 = DMSO-only activity | activation factor at 20 µM | 200,000 tested, under 10 active | AID 1136, 2008;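 active = activation factor at least 2 at 20 µM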
#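 system = human TNAP | amount = enzyme diluted 1/800 final | reagent = 100 µM CDP-star substrate | signal = luminescent substrate turnover signal | dosing = one dose, 20 µM | benchmarks = EDTA negative control, DMSO positive control | measure = activation factor | timing = 30 min reaction, room temperature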
# TNAP inh hiacc = human TNAP enzyme inhibitors, primary screen, biochemical, luminescent, high phosphate acceptor level, uHTS; Alkaline phosphatase, tissue-nonspecific isozyme (Homo sapiens), P05186; purified TNAP, CDP-star luminescence, 1 M DEA; inhibition, % at 20 µM; 200,000 compounds, 0.03% hits; AID 1135, 2008;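 active = over 50% inhibition of tissue-nonspecific alkaline phosphatase at 20 µM in the single-dose screen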;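 note: plate controls were DMSO wells for no effect and EDTA-quenched wells as full inhibition for full effect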
# S1P3 antagonist = S1P3 receptor antagonists, primary screen, cell-based; CHO S1P3 NFAT-BLA reporter, FRET fluorescence, antagonist mode; inhibition, % at 4.98 µM; 170,000 compounds, 0.27% hits;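 active = inhibition above the plate cutoff, the mean inhibition of test wells on that plate plus 3 SD, cut at about 28% in these data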;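 note: cells challenged with S1P at its EC80 of 0.8 µM; blue over green emission ratio from cleaved BLA substrate after 4 h stimulation; 0% = S1P-stimulated wells and 100% = unstimulated DMSO-only wells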
# S1P4 antag cf = S1P4 receptor antagonists, human, confirmation, cell-based. shares compounds with S1P4 antagonist. 520 compounds, 71% hits. S1P4-expressing cell line, antagonist mode, reporter read-out. inhibition, % at 4.98 µM; in the data active = inhibition above about 30%
# S1P1 antagonist = S1P1 receptor antagonists, human, counter-screen for S1P4 antagonist project, cell-based. inhibition, % at 4.98 µM. AID 1564, 2009. cell-based S1P1 antagonist counterscreen, inhibition. shares compounds with S1P4 antagonist. 520 compounds, 37% hits; in the data active = inhibition above about 40%;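 note: receptor stimulated with S1P near its EC80; 0% = agonist stimulated wells and 100% = vehicle only wells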
# Target sequence (P21453 whole entry, looked up): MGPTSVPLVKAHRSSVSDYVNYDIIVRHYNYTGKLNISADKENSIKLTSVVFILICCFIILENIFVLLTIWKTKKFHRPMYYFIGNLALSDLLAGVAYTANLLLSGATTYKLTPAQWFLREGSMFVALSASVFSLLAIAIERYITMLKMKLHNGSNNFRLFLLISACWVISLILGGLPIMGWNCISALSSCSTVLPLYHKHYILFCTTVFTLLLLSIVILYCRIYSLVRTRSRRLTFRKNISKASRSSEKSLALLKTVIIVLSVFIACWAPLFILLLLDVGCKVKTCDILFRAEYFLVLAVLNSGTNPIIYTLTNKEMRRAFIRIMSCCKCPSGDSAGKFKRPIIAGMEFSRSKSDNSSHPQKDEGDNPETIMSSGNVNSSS
# Starred values were filed as active, the others as inactive; x = no result shown. Most compounds without a hit are left out; they make up all but 1.1% or so of the library.
SMILES,S1P4 agonist,S1P4 antagonist,TNAP inh noacc,TNAP act hi DEA,TNAP inh hiacc,S1P3 antagonist,S1P4 antag cf,S1P1 antagonist
Cc1ccc(CNC(=O)CSc2c3c(nc4ccc(Cl)cc24)CCCC3)o1,-1,35*,6,1,0,x,29*,7
Cn1c2c(c(=O)n(C)c1=O)C(C(F)(F)F)(C(F)(F)F)N=C(c1ccc(Cl)cc1)N2,1,51*,-10,1,-4,x,21,-19
CC(=O)N1CCc2c(sc(NC(=O)c3ccc([N+](=O)[O-])o3)c2C#N)C1,0,33*,11,0.9,13,2,82*,34
CN(C)CC(CCC(CN(C)C)C(=O)c1ccccc1)C(=O)c1ccccc1 (configuration not stated),0,41*,x,x,x,8,110*,39
Cc1cc(/C=C2\SC(=S)N(C)C2=O)c(C)n1-c1cccc(O)c1,0,6,x,x,x,-17,x,x
Cc1cccc(CSc2cccc3cccnc23)c1,-2,39*,4,1,-4,x,96*,65*
COc1cccc(-n2nnnc2S(C)(=O)=O)c1,0,42*,-6,1,-5,x,110*,17
CCOC(=O)C1(CCOC)CCN(C2C3CC4CC(C3)CC2C4)CC1 (configuration not stated),0,10,-8,1,4,-1,x,x
Oc1c(C(c2ccccc2Cl)N2CCCC2)ccc2cccnc12 (configuration not stated),-1,30*,-85,1.1,-10,-9,112*,92*
CCOc1cc(N2CCOCC2)c(OCC)cc1NC(=O)c1cc(C)cc(C)c1,1,-1,2,1,4,-5,x,x
CC1CCCC(C)N1C(=O)CSc1nnnn1Cc1ccccc1 (configuration not stated),1,92*,-13,1.1,-7,-18,2,-2
CCCc1cnc(NCCNCC(O)COc2ccc(Cl)c(Cl)c2)nc1 (configuration not stated),-1,31*,x,x,x,9,25,64*
COc1ccc([N+](=O)[O-])cc1NCc1ccco1,1,6,x,x,x,9,x,x
CC(C)(C)C(=O)/C(C#N)=C/c1cccs1,0,13,x,x,x,-8,x,x
Cc1ccc(Cc2ccc(C(=O)NNC(N)=S)o2)cc1,0,2,-121,1,-1,-8,x,x
O=C(Nc1ccc2c(c1)ncn2-c1ccccc1)c1ccco1,2,4,8,1.1,-5,28,x,x
CC1Cn2c(nnc2-c2cc3ccccc3cc2O)S1 (configuration not stated),1,34*,-29,1,1,-2,6,26
COC(=O)CSCC(=O)Nc1nnc(-c2cccc(C)c2)s1,1,2,-1,1,-2,-7,x,x
COc1ccc(N=C2C(=Nc3ccc(OC)cc3)N(c3ccc(OC)cc3)C(=S)N2C)cc1,-2,35*,19,0.8,18,x,38*,30
Cc1c(C)n(C)c2ccc(C(=O)Nc3cccc4ccccc34)cc12,-3,44*,-10,1,-2,x,46*,12
O=C(/C=C/c1ccccc1Cl)c1ccc(O)cc1,1,-10,x,x,x,2,x,x
CCOc1ccc(C(=O)C(CCC(CN(C)C)C(=O)c2ccc(OCC)cc2)CN(C)C)cc1 (configuration not stated),-3,43*,-12,1,0,13,110*,52*
O=C(NCCN1CCOCC1)c1ccc(=O)n(Cc2ccc(Cl)cc2)c1,0,-13,-4,1,1,2,x,x
COc1ccc(N(C(=O)CCl)C(C(=O)NCCc2ccccc2)c2cccs2)cc1 (configuration not stated),0,30*,-7,1.1,-5,-8,99*,16
Cc1ccc(C2=Nc3ccccc3SC(c3cccc([N+](=O)[O-])c3)C2)cc1 (configuration not stated),1,45*,x,x,x,3,12,6
SMILES,S1P4 agonist,S1P4 antagonist,TNAP inh noacc,TNAP act hi DEA,TNAP inh hiacc,S1P3 antagonist,S1P4 antag cf,S1P1 antagonist
O=C(CN1CCN(S(=O)(=O)/C=C/c2ccccc2)CC1)Nc1ccccc1N1CCOCC1,-1,-4,x,x,x,-4,x,x
CC1(c2ccc(Cl)cc2)NC(=O)CS1 (configuration not stated),0,9,-5,1,-1,-13,x,x
CCOC(=O)CC1C(=O)NCCN1S(=O)(=O)c1ccc(C)cc1 (configuration not stated),2,-14,-2,1,-2,-8,x,x
Cc1ccc2c(c1)n([O-])c1c([n+]2=O)CCCC1,2,-13,-11,1.1,-6,x,x,x
Cc1nn(C)c(C)c1N1C(=O)c2cccc3c(Br)ccc(c23)C1=O,1,44*,0,1,1,x,89*,85*
O=S(=O)(c1cccs1)N1CCN(S(=O)(=O)c2cccs2)CC1,3,6,-2,1,-1,-3,x,x
Cc1ccc(NN2C(=O)C=C(c3ccccc3)C2=O)cc1,0,37*,-14,1,0,15,57*,36
COc1ccc2cc(/C=N/O)c(Cl)nc2c1,0,0,-7,1,0,11,x,x
CN(C)CCCNC(=O)/C(=C\c1ccc(-c2ccc(Br)cc2)o1)NC(=O)c1ccccc1,-1,-4,-2,1,-4,-17,x,x
Cc1ccc(-n2nnnc2Sc2ccc(S(=O)(=O)NCCN(C)C)cc2[N+](=O)[O-])cc1,3,49*,-37,1,0,-6,68*,59*
CC1CCN(CCc2nc3cc(NC(=O)Nc4ccccc4)ccc3n2C)CC1,-3,32*,-6,1.1,-6,-7,4,4
COc1cccc(OCC(=O)NNC(=O)Cc2cccs2)c1,3,-26,-117,1,-1,-11,x,x
CC(=O)N1/C(=C/c2ccc(N(C)C)cc2)C(=O)c2ccccc21,-4,30*,41,0.6,40,-26,91*,91*
